Source: ChEMBL document CHEMBL4680093 (J Med Chem, 2016)

Columns and labels:
[1] = In-vivo inhibition of 11beta-HSD1 activity in C57BL/6 mouse epididymal fat assessed as reduction in cortisone to-cortisol conversion at 30 mg/kg, po measured after 6 hrs by ELISA; assay type: functional; settings: C57BL/6, Epididymal fat pad
Method in brief: (§1)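 Male C57BL/6 mice dosed orally once at 3, 10 or 30 mg/kg in sterile water containing 0.5% methylcellulose and 1% Tween80, then sacrificed at 2 or 6 h. Liver and epididymal fat pads incubated ex vivo in culture medium containing cortisone. Cortisol formed was measured by ELISA and reported as % inhibition versus vehicle.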

[2] = In-vivo inhibition of 11beta-HSD1 activity in C57BL/6 mouse liver assessed as reduction in cortisone to-cortisol conversion at 3 mg/kg, po measured after 6 hrs by ELISA; assay type: functional; settings: C57BL/6, Liver; method in brief: as §1
[3] = In-vivo inhibition of 11beta-HSD1 activity in C57BL/6 mouse liver assessed as reduction in cortisone to-cortisol conversion at 10 mg/kg, po measured after 6 hrs by ELISA; assay type: functional; settings: C57BL/6, Liver; method in brief: as §1
[4] = Protein binding in human plasma; assay type: ADME, cell-free; settings: read-out: PPB
[5] = target: Cytochrome P450 2D6 (Homo sapiens, UniProt P10635); test: Inhibition of CYP2D6 in pooled human liver microsomes using dextromethorphan as substrate in presence of NADPH incubated for 10 mins by LC-MS/MS analysis
[6] = target: 11-beta-hydroxysteroid dehydrogenase 1 (Mus musculus, UniProt P50172); test: Inhibition of mouse 11beta-HSD1 expressed in microsomes; set-up: species or system Microsome
Method in brief: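 HEK293 cell lysates (microsomal fractions) overexpressing human or mouse 11β-HSD1 were incubated with cortisone, a range of inhibitor concentrations and an NADPH regenerating system in sodium phosphate buffer at 37°C for 1 h. Cortisol in the supernatant was quantified by ELISA. Percent inhibition was fitted to a sigmoidal dose-response curve to give IC50.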

[7] = target: T1, Glucocorticoid receptor (Homo sapiens, UniProt P04150); test: Antagonist activity at glucocorticoid receptor (unknown origin)
T1 sequence (P04150 whole entry): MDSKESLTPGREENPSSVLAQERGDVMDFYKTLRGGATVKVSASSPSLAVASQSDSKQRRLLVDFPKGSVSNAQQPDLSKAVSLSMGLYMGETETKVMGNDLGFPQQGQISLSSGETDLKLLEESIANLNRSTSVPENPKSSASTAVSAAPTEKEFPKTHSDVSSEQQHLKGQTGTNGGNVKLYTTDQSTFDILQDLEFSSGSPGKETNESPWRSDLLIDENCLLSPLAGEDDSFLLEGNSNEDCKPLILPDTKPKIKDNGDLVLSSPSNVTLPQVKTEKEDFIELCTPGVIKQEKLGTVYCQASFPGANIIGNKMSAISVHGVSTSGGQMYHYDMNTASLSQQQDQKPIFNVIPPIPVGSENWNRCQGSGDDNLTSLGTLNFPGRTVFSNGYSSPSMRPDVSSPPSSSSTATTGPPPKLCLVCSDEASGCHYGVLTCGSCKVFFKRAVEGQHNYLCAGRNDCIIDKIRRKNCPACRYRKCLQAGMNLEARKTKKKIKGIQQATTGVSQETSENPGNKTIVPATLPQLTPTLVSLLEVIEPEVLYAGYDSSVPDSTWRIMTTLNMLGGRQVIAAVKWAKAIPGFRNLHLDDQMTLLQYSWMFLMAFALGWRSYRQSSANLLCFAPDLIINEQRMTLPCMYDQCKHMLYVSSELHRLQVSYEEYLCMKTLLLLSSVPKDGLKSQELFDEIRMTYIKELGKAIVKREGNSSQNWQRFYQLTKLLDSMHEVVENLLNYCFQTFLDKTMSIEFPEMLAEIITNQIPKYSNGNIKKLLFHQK

[8] = target: T2, UDP-glucuronosyltransferase 1A1 (Homo sapiens, UniProt P22309); test: Inhibition of UGT1A1 (unknown origin); assay type: ADME
T2 sequence (P22309 whole entry): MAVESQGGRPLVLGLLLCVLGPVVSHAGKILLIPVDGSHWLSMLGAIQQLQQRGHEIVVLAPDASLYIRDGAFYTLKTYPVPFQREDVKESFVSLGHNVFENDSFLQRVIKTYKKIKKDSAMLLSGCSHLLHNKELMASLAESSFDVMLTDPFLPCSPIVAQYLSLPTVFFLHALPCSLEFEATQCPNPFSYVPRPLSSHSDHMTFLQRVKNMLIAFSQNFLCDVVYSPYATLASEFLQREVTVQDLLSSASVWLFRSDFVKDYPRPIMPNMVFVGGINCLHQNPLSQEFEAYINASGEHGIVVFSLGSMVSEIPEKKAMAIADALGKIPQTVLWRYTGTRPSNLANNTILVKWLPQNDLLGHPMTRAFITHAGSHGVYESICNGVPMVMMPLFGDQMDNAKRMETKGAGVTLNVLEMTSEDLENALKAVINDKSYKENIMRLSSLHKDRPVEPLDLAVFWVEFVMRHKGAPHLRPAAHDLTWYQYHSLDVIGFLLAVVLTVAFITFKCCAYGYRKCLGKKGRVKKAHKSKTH

[9] = Clearance in dog at 0.5 mg/kg, iv; assay type: ADME, organism-based, Canis lupus familiaris; settings: in vivo
[10] = Half life in mouse at 1 mg/kg, iv; assay type: ADME, organism-based; settings: in vivo
[11] = Cmax in mouse at 5 mg/kg, po; assay type: ADME, organism-based; set-up: route oral, dose 5 mg/kg; settings: in vivo
[12] = Oral bioavailability in mouse at 5 mg/kg; assay type: ADME, organism-based; settings: in vivo
Method in brief: (§2)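 Single-dose PK study. The iv dose was given in 10% hydroxypropyl-β-cyclodextrin and the oral dose in 0.5% methylcellulose/1% Tween80. Mouse and rat received 1 mg/kg iv and 5 mg/kg po. Dog received 0.5 mg/kg iv and 4 mg/kg po. CL, Vss, t1/2, AUC, Cmax, tmax and F were derived.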

[13] = Oral bioavailability in dog at 4 mg/kg; assay type: ADME, organism-based, Canis lupus familiaris; settings: in vivo; method in brief: as §2
[14] = Toxicity in dog assessed as induction of abnormal changes in respiratory system up to 400 mg/kg, po; assay type: organism-based, Canis lupus familiaris; settings: in vivo
Method in brief: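 Dogs fitted with telemetry were given oral doses of up to 400 mg/kg. Cardiovascular and respiratory systems were monitored for abnormal changes.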

[15] = system: Erythrocyte; test: Genotoxicity in mouse erythrocytes by micronucleus test; assay type: toxicity, cell-based
[16] = Toxicity in male dog during 4-week repeated once daily oral-dose toxicity study; set-up: species or system Canis lupus familiaris; settings: in vivo, time 4 weeks
Method in brief: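 Dogs of both sexes were dosed orally once daily for 4 weeks at 25, 100 and 400 mg/kg. Toxicity was assessed and the NOAEL determined.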

[17] = system: Mus musculus; test: Improvement in lipid profile in C57BL/6-Lep^ob (ob/ob) mouse assessed as total cholesterol level at 20 mg/kg, po dosed once daily for 25 days co-treated with 300 mg/kg. po QD for 25 days metformin (reference value: 286.6 +/- 6.3 mg/dl); settings: time 25 day

Chain of Cytochrome P450 2D6 (P10635 whole entry): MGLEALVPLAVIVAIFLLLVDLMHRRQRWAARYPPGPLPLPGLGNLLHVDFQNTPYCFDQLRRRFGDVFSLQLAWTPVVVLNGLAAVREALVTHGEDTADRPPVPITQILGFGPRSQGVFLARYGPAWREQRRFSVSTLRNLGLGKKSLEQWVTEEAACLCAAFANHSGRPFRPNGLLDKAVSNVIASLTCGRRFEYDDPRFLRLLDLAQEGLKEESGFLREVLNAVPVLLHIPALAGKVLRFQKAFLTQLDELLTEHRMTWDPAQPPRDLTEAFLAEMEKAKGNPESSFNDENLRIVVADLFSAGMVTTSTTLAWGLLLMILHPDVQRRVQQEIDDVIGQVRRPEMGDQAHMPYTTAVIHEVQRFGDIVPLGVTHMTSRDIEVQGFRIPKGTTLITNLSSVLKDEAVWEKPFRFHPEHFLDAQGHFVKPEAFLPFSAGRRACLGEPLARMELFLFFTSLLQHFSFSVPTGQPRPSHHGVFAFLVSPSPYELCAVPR
Chain of 11-beta-hydroxysteroid dehydrogenase 1 (P50172 whole entry): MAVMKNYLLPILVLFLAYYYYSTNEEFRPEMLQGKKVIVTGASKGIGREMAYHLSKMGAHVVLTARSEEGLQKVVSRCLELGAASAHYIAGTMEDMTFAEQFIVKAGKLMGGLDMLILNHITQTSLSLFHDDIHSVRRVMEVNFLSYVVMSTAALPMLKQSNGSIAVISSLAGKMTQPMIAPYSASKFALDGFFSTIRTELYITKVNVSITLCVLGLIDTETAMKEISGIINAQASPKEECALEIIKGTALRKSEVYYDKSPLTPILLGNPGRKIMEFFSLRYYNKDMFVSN

## C[C@@H]1CN(c2ccc(S(C)(=O)=O)cc2F)CCN1c1nccc(C(=O)NC2C3CC4CC2CC(O)(C4)C3)n1 (some centres not stated)
[1]
  inhibition in vivo at 30 mg/kg: 93%
[2]
  inhibition in vivo at 3 mg/kg: 71%
[3]
  inhibition in vivo at 10 mg/kg: 87%
[4]
  fraction unbound: 0.01
[5]
  IC50: > 10 µM
[6]
  IC50: 0.0016 µM
[7]
  EC50: > 5 µM
[8]
  IC50: 5.6 µM
[9]
  clearance: 6 mL/min/kg
[10]
  half-life: 1.7 h
[11]
  Cmax: 2210 ng/mL
[12]
  bioavailability: 96%
[13]
  bioavailability: 98%
[14]
  Activity: Non-Toxic
[15]
  Activity: Non-Toxic
[16]
  NOAEL at 672 h: 400 mg/kg
[17]
  Activity: 235 mg/dL
